Screening results (PubChem)
RAM inhibit – inhibitors of the yeast RAM network, primary screen, dse1pr::URA3 reporter, 5-FOA selection; S. cerevisiae dse1pr::URA3 reporter, 5-FOA growth OD615, 2 d; analog-sensitive cbk1-as2 kinase mutant strain; inhibition, % at 50 µM; hit rate 1.8% among 190,000; AID 868, 2007;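 active = inhibition above a set limit, 3 SD over mean compound inhibition, cut at about 8.4% in these data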;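 also: inhibition rescues growth on 5-FOA so higher OD means more RAM inhibition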
Yeast life ext – compounds extending yeast replicative lifespan, primary screen, S. cerevisiae, OD615; S. cerevisiae growth with nicotinamide; deaD strain in restrictive glucose medium; hit rate 0.68% among 130,000; inhibition of the nicotinamide effect, % at 10 µM; AID 775, 2007;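 active = inhibition above a set limit, placed 3 SD over the median of all compounds, cut at about 26% in these data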
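assay system = DeaD-strain S. cerevisiae | measured by = absorbance at 615 nm | probe or stimulus = nicotinamide 1.5 mM | buffer or medium = CSMM-D glucose medium, restrictive | times = 48 h at 30 °C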
Yeast growth inh – growth inhibitors of yeast BB579 in restrictive medium, primary screen, yeast lifespan-shortening project, S. cerevisiae; OD615, 48 h; inhibition, % at 10 µM; hit rate 0.51% among 140,000; AID 804, 2007;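 active = inhibition above a set limit, 3 SD over the mean compound inhibition, cut at about 44% in these data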
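System: Saccharomyces cerevisiae DeaD strain BB579, replicative lifespan model yeast. Buffer or medium: restrictive glucose-based CSMM-D medium. Doses: one dose, 10 µM compound with 0.25% DMSO. Timing: 4 h preincubation and 48 h exposure at 30 °C. Detection: turbidity as optical density at 615 nm. Benchmarks: amphotericin B 10 µg/mL, positive.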
WT yeast gro inh – growth inhibition of WT strain, primary screen, mitochondrial fusion inhibitor project, WT and mutant strains, chemical genetic; mitochondrial fusion phenotypic screen; inhibition, % at 10 µM; hit rate 2.1% among 190,000; AID 1362, 2008; in the data active = inhibition above about 58%; tested in S. cerevisiae
KCC2 mod – KCC2 cotransporter modulators, thallium flux, primary screen, cell-based, HEK293 KCC2, FluoZin-2 fluorescence, MLSMR. B-score of Tl+ flux slope (higher = more flux/activation; lower = inhibition) at 10 µM. KCC2 cells, thallium flux FluoZin-2 fluorescence. Solute carrier family 12 member 5 (Homo sapiens), Q9H2X9. hit rate 2.2% among 190,000;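 active = thallium flux slope and its plate-corrected score both differing from the plate sample mean at a set confidence after two filtering rounds, in either direction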;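 also: slope of fluorescence scaled to starting intensity during 10 to 20 s after thallium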
Target sequence (Q9H2X9 whole entry, looked up): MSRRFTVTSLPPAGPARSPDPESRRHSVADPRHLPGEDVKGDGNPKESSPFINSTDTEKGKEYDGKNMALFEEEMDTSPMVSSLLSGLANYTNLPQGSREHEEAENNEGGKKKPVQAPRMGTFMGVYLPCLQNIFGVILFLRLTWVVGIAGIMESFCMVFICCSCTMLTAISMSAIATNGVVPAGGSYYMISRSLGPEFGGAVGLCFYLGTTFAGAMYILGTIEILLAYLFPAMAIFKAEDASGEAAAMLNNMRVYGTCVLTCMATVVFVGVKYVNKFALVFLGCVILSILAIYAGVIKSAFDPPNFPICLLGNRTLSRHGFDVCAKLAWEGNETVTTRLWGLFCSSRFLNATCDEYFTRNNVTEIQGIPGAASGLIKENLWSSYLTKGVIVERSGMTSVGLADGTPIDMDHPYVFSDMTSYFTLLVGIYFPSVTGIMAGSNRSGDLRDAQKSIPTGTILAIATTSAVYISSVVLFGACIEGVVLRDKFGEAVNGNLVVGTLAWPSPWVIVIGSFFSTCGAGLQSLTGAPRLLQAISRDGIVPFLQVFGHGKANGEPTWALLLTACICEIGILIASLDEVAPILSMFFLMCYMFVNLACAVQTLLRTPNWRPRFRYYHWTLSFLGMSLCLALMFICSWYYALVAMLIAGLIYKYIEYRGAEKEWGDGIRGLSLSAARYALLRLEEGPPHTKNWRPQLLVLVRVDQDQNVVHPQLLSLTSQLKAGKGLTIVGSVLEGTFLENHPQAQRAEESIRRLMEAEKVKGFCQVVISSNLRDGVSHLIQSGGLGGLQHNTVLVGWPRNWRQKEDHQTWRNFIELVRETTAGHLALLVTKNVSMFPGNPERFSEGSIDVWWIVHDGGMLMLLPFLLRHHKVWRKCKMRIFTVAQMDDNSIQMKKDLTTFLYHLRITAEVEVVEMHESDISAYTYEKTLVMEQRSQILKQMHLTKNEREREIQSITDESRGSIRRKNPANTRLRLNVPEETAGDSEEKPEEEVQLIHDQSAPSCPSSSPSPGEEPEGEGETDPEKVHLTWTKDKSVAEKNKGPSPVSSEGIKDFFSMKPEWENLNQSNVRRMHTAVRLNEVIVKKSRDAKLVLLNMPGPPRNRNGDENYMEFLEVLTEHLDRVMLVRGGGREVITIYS
Numbers stand for hits; 0 = inactive; - = no result shown. Hits are enriched below; roughly 5.5% of the tested compounds scored in any of these assays.

SMILES	RAM inhibit	Yeast life ext	Yeast growth inh	WT yeast gro inh	KCC2 mod
Cc1sc(NC(=O)c2ccco2)c(C(c2cccnc2)N2CCN(c3ccc(F)cc3)CC2)c1C (configuration not stated)	8.4	0	0	0	0
O=c1c2ccccc2c(/C=N/c2n[nH]c(CCCO)n2)c(O)n1-c1ccccc1Cl	8.5	-	-	0	0
Cc1ccccc1NC(=S)NCCSc1ccc(Cl)cc1	0	-	-	80	0
CC1=NN(c2nc3ccccc3[nH]2)C(=O)/C1=C/N(C)C	0	-	-	85	0
CN1CCN(c2nc(-c3ccc(Br)cc3)nnc2-c2ccccc2)CC1	0	0	0	0	0
O=C(NCC1CCCO1)C(c1cccs1)N(Cc1cccs1)C(=O)c1ccc(-c2ccccc2)[nH]1 (configuration not stated)	8.4	0	0	0	0
CC(=O)c1ccc(N2CCN(C(=S)Nc3ccc(Cl)c(Cl)c3)CC2)cc1	0	-	-	0	0
Cc1cc(=O)oc2cc(OCC3CC(c4ccc(N(C)C)cc4)=NO3)ccc12 (configuration not stated)	0	0	0	0	0
O=C(Nc1ccc2snnc2c1)Nc1cccc2ccccc12	0	0	0	89	-
O=C(O)CCCCCN1C(=O)/C(=C\c2cn(-c3ccccc3)nc2-c2cccs2)SC1=S	-	-	-	-	0
CCSC(C)CC1CC(=O)CC(=O)C1 (configuration not stated)	0	0	0	0	0
C/C(=N\NC(=O)c1ccccc1[N+](=O)[O-])c1c(O)cc(C)oc1=O	0	33	0	0	0
CCCCCCNC(=O)C(C#N)c1nc2ccccc2nc1N1CCOCC1 (configuration not stated)	9.7	0	0	0	-
Cc1ccc(C(=O)NC(=S)NNC(=O)c2ccccc2[N+](=O)[O-])cc1	0	-	0	0	0
CCCC1CCC(c2ccc(C(=O)NN)cc2)CC1 (configuration not stated)	0	0	0	84	0
COc1cc(S(=O)(=O)N(C)C2CCCCC2)c(C)cc1C	0	-	-	59	0
O=C(/C(=N\Nc1ccccc1)Sc1nnnn1-c1ccccc1)c1ccccc1	0	30	0	0	0
O=C1CC(c2ccccc2)CC(O)=C1C=Nc1ccccc1 (configuration not stated)	0	-	-	0	0
COC(=O)c1nc(N)sc1C	0	-	-	0	0
CC(C)N(Cc1ccccc1)C(=S)Nc1ccccc1F	-	-	-	-	0
CNC(=S)N(CCc1ccccc1)Cc1cc2cc(OC)c(OC)cc2[nH]c1=O	0	0	0	0	0
CCn1c(-c2ccc(F)cc2)n[nH]c1=S	0	0	0	0	0
O=C(NCCC1=CCCCC1)C(=O)NCC1OCCCN1S(=O)(=O)c1ccc(F)cc1 (configuration not stated)	0	-	-	0	0
Fc1ccc(CNC(=S)NC2CCCCCC2)cc1	0	-	-	71	0
COc1ccc(CCn2nnnc2C(C(C)C)N2CCN(c3ncccn3)CC2)cc1OC (configuration not stated)	0	0	0	62	0
SMILES	RAM inhibit	Yeast life ext	Yeast growth inh	WT yeast gro inh	KCC2 mod
CCOC(=O)Cc1csc(NC(=O)NC2(C(F)(F)F)Oc3ccc(Cl)cc3O2)n1 (configuration not stated)	0	0	0	0	0
C1CCN=C(Nc2nc3c(s2)CCCC3)CC1	0	0	0	62	0
CCC(c1nnnn1C(C)(C)C)N1CCN(c2cc(Cl)ccc2C)CC1 (configuration not stated)	0	0	0	73	0
CCOC(=O)CSc1nc2ccccc2c(=O)n1CC(C)C	0	-	-	0	0
CC1C/C(=C/c2ccccn2)C(=O)/C(=C/c2ccccn2)C1 (configuration not stated)	0	-	-	87	0
O=C(Nc1cccc(C(F)(F)F)c1)N1CCN(C(=O)Nc2cccc(C(F)(F)F)c2)CC1	0	0	0	0	0
O=C(COC(=O)CCSc1ccccc1)NCc1ccc(F)cc1	0	-	-	0	0
Cc1ccc(NC(=S)NCCSc2ccc(Cl)cc2)c(C)c1	11	0	0	73	0
Cc1cccc2sc(NC(=O)Cn3cccc3)nc12	0	0	0	0	12
CCc1nnc(NC(=O)CCC(=O)NCc2ccc(OC)cc2)s1	-	-	-	-	0
CCOC(=O)CCCNC(=O)COc1ccccc1C#N	0	66	0	0	0
C#CCNC(=O)C1=C[C@@H](c2ccc(Br)cc2)C[C@@H](OCc2ccc(CO)cc2)O1	0	-	-	0	0
O=C(OCn1ncc(Br)c(Br)c1=O)c1ccc(F)cc1	0	0	91	87	-4.7
CC1Cc2ccccc2N1C(=O)CSc1nnc(-c2ccccc2)c(-c2ccccc2)n1 (configuration not stated)	0	0	0	0	-
Fc1ccc(CCNC(=S)Nc2ccc(F)c(Cl)c2)cc1	0	-	-	77	0
N#Cc1ccccc1OCC(=O)NC(N)=O	0	0	0	0	0
CC(C)=Cc1oc2ccc([N+](=O)[O-])cc2c1N1CC(C)OC(C)C1 (configuration not stated)	0	-	-	0	0
Cc1cccc(N2C(=O)CCC2=O)n1	0	0	0	0	0
COc1cccc(-n2nnnc2SCC(=O)N2CCCc3ccccc32)c1	0	0	0	0	0
Cc1sc2nc(SCC(=O)C(C)(C)C)n(Cc3ccco3)c(=O)c2c1C	0	0	0	0	0
O=C(CSCC(=O)N1CCCCC1)Nc1nc(-c2ccc(Cl)s2)cs1	0	0	0	72	0
CCOC(=O)C(C(=O)OCC)c1cc(Br)c2noc3c2c1C(=O)c1ccccc1-3	0	46	0	0	-
CCc1ccc(S(=O)(=O)NCc2csc(-c3ccccc3)n2)s1	0	0	0	0	-4.9
Cc1cccc(NC(=S)NCCSc2ccc(Cl)cc2)c1	8.6	-	-	81	0
CC(C)(C)NC(=O)C(=O)N/N=C/c1ccc(Br)cc1	0	0	0	0	-
CCOC(=O)C(C)(C)N(Cc1ccc(C)cc1)S(=O)(=O)c1ccc(Cl)c([N+](=O)[O-])c1	9.8	0	0	0	0
COc1cc2nc3c4ccccc4n(CC#N)c3nc2cc1OC	8.4	0	0	0	0
COc1cccc(C(=O)CSc2nnc(-c3cc(OC)cc(OC)c3)o2)c1	0	0	0	0	-
O=C(Nc1nnc(-c2ccc(Cl)cc2)o1)c1ccc(N2C(=O)CCC2=O)cc1	0	0	0	0	12
